Source: PubChem
DENV2 CPE – inhibitors of DENV2 cytopathic effect, primary screen, cell-based, plate reader, single concentration | 350,000 compounds, 1.7% hits | DENV2-infected cells, cytopathic effect rescue | CPE inhibition, % at 9.99 µM | AID 651640, 2012; in the data active = CPE inhibition above about 20%, passing the limit was not always enough; inconclusive = no clear call, values can overlap the other calls; tested in BHK-21 cells;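 also: 0% = median of neutral control wells and 100% = median of positive control wells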
S100A4 inh HTS – inhibitors of S100A4-myosin IIA peptide binding, primary screen, biochemical, fluorescence polarization, TAMRA-MyoIIA peptide; inhibition, % at 10.7 µM; 360,000 compounds, 0.14% hits; Protein S100-A4 (Homo sapiens), P26447;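 active = mean inhibition of at least 70% across replicates, with every replicate also reaching that level; inconclusive = mean inhibition reaches 70% but some replicates fall short; inactive = mean inhibition below 70%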
Target sequence (P26447 whole entry, looked up): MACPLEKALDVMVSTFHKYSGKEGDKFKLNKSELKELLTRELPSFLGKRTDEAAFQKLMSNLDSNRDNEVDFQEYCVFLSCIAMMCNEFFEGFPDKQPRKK
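Material: human S100A4 monomer with TAMRA-labelled myosin IIA peptide; buffer or medium: HEPES pH 7.2 with CaCl2, KCl, NaCl, DTT, Triton; compound dosing: one concentration per compound; schedule: 5 min incubation before reading; benchmarks: neutral control DMSO, positive control TFP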
CAL PDZ FP-1 – untagged CAL PDZ binding inhibitors, primary screen, biochemical, fluorescence polarization, HTS | Golgi-associated PDZ and coiled-coil motif-containing protein (Homo sapiens), Q9HD26 | purified CAL PDZ, TMR-peptide fluorescence polarization, 1 h | inhibition, % at 24.9 µM | 300,000 compounds, 0.92% hits;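 active = mean inhibition of at least 30% with at least half of replicates also reaching 30%; inconclusive = no clear call, values can overlap the other calls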;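 also: 0% = DMSO neutral control and 100% = excess unlabeled competitor peptide PRC23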
CAL PDZ FP-2 – CAL PDZ peptide-binding inhibitors, primary screen, biochemical, fluorescence polarization, Cer-tagged CAL PDZ, HTS; 330,000 compounds, 0.02% hits; inhibition, % at 20 µM; Golgi-associated PDZ and coiled-coil motif-containing protein (Homo sapiens), Q9HD26; purified CAL PDZ, TMR-peptide fluorescence polarization, 1 h;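 active = highest replicate inhibition of at least 40%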;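 also: plate controls were DMSO neutral control wells for no effect and unlabeled competitor peptide control wells for full effect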
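Control set: unlabelled peptide and DMSO controls / Material: purified CerCALP PDZ construct / Timing: 1 h incubation at room temperature before polarization reading / Doses: 20 µM, one dose / Detection: fluorescence polarization (mP)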
SIRT5 inh – SIRT5 desuccinylase inhibitors, primary screen, biochemical, fluorescence imaging, single point, set 5; inhibition, % at 15 µM; Purified SirT5, succinyl-peptide AMC, trypsin-coupled fluorescence; AID 652115, 2013; 330,000 compounds, 1.1% hits; NAD-dependent protein deacylase sirtuin-5, mitochondrial (Homo sapiens), Q9NXA8; in the data active = inhibition above about 15%; inconclusive = no clear call, values can overlap the other calls
Target sequence (Q9NXA8 whole entry, looked up): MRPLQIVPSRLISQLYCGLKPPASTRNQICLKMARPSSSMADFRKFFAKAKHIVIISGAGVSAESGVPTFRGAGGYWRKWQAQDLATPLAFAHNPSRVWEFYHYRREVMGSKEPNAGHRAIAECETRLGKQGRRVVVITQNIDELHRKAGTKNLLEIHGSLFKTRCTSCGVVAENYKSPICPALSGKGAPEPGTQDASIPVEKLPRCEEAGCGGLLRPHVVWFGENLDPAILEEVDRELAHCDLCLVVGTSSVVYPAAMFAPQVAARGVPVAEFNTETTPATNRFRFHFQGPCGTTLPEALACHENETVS
ERAP1 HTS inh – human ERAP1 aminopeptidase inhibitors, primary screen, biochemical, single point, plate reader; recombinant ERAP1, Leu-AMC fluorescence, 60 min; inhibition, % at 10.7 µM; 340,000 compounds, 0.15% hits;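 active = mean replicate inhibition of at least 30%, or all replicates individually reaching that 30% level; inactive = mean below 30% and not every replicate reaching it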;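 also: 0% = neutral control wells and 100% = L-leucinethiol positive control wells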
Active calls of the source: *; u = inconclusive; x = no result shown. Rows were chosen to be rich in hits. Some 2.9% of all compounds tested hit in one or more screens of this group.

SMILES | DENV2 CPE | S100A4 inh HTS | CAL PDZ FP-1 | CAL PDZ FP-2 | SIRT5 inh | ERAP1 HTS inh
COc1ccc(NC(=O)Nc2ccc3c(c2)C(=O)N([C@H](C)CO)C[C@H](C)[C@H](CN(C)Cc2ccccc2)OCCCC[C@H](C)O3)cc1 | 17 | -10 | x | x | -1 | -1
CN(C)C(=O)N1CCN(C(=O)[C@H]2O[C@@H](n3ccc(N)nc3=O)[C@H](O)[C@@H]2O)CC1 | 70* | -10 | x | x | 2 | 2
COc1ccccc1CN(C)C[C@H]1OCc2ccccc2-c2c(n(C)c3ccccc23)C(=O)N([C@@H](C)CO)C[C@@H]1C | -9 | 9 | x | x | 10 | -2
CCN(CC)CCn1c2c(c(SCC(=O)NCc3ccccc3)nc1=O)CCCC2 | 4 | -1 | 5 | -2 | -2 | -1
O=C(COc1ccc(Cl)cc1)c1ccc(O)cc1O | 2 | -16 | 55* | -3 | -3 | 13
O=C(Cc1ccccn1)N[C@@H]1CC[C@@H](CC(=O)N2CCCCC2)O[C@H]1CO | 0 | -5 | x | x | 3 | -1
CC(C)CCn1c(N2CCCC2)nc2c1c(=O)[nH]c(=O)n2C | 11 | 23 | -1 | 0 | 0 | -4
COc1ccc(/C=N/NC(=O)c2ccccc2O)cc1Cn1cc(Cl)cn1 | x | x | x | -1 | x | x
CC(=O)N1[C@@H](CO)[C@@H]2c3ccccc3N(C(=O)c3ccccc3)C[C@@H]21 | 7 | -10 | x | x | 0 | -1
CCCC#Cc1ccc([C@H]2[C@@H](CO)N3CCCCN(Cc4cccnc4)C[C@@H]23)cc1 | 33* | -3 | x | x | 1 | 0
C/C=C/c1ccc2c(c1)O[C@@H](CN(C)C(=O)c1ccc3c(c1)OCO3)[C@H](C)CN([C@@H](C)CO)S2(=O)=O | 12 | 6 | x | x | 0 | 4
COc1ccc(/C=C2\SC(=S)N(C(Cc3ccccc3)C(=O)O)C2=O)cc1 (stereo unspecified) | -8 | 3 | -7 | x | 4 | 5
COc1ccc(N2C(=O)CC(N(CCc3ccccc3)C(=O)/C=C/C(=O)O)C2=O)cc1 (stereo unspecified) | -3 | -2 | -5 | -1 | -6 | -6
COc1ccc2c3c([nH]c2c1)[C@H](CO)N(C(=O)NC(C)C)CC31CCN(C(=O)C2CCCC2)CC1 | -9 | -22 | x | x | 2 | 0
CCCn1nnc(NC(=O)c2cccc(Cl)c2)n1 | x | x | -2 | x | x | x
CS(=O)(=O)N1[C@@H](CO)[C@@H](c2ccccc2)C12CN(C(=O)c1ccccc1F)C2 | -8 | 16 | x | x | 19* | -4
CC(C)C(C)(C#N)NC(=O)CSc1nnc(-c2ccncc2)n1Cc1ccccc1 (stereo unspecified) | x | x | 35* | -1 | x | x
Cc1ccc(S(=O)(=O)N(C)c2ccc(OC(=O)c3cccs3)cc2)cc1C | -3 | -4 | 49* | -1 | -1 | -3
O=C(COC(=O)Cn1cnc2ccccc21)Nc1cc2c(cc1Cl)C(=O)c1ccccc1C2=O | -3 | 5 | 80* | 1 | -4 | -1
COCC#Cc1ccc2c(c1)O[C@@H](CN(C)Cc1ccccc1)[C@H](C)CN([C@H](C)CO)S2(=O)=O | 23* | -13 | x | x | 2 | 0
Cc1ccc(S(=O)(=O)NC(=O)C2(C)CCN2C(=O)c2ccc(C(F)(F)F)nc2C)cc1 (stereo unspecified) | 51* | -4 | x | x | -2 | -3
COc1ccc(NC(=O)N(C)C[C@H]2Oc3ccc(NS(C)(=O)=O)cc3CC(=O)N([C@H](C)CO)C[C@@H]2C)cc1 | 0 | 5 | x | x | -3 | 0
CCCCNC(=O)c1ccccc1NS(=O)(=O)c1ccc2c(c1)OCCO2 | x | -3 | -3 | -1 | -4 | 0
Cc1ccc(C(=O)NCCc2ccccc2)cc1N1CCCC1=O | x | x | -1 | -2 | x | x
CC1=C(C(=O)N(C(C)C)C(C)C)CC(CC(=O)NCCN2CCOCC2)C(=O)N1CCCN1CCCC1=O (stereo unspecified) | 8 | -6 | x | x | 16* | -1
SMILES | DENV2 CPE | S100A4 inh HTS | CAL PDZ FP-1 | CAL PDZ FP-2 | SIRT5 inh | ERAP1 HTS inh
CN(C)CC#Cc1ccc([C@H]2[C@@H](CO)N(C(=O)C3CC3)[C@H]2C#N)cc1 | 32* | 8 | x | x | 1 | -2
CCC(=O)N1CC2(C1)[C@H](c1ccccc1)[C@H](CO)N2Cc1ccccc1F | -6 | -10 | x | x | 13 | 0
Nn1c(SCCOc2ccccc2)nnc1-c1cccnc1 | -4 | -2 | -4 | 1 | 0 | 10
CCc1nnc(NC(=O)CSc2sc3c(O)cc(=O)[nH]c3c2C#N)s1 | -3 | -9 | -3 | -3 | 29* | 0
Cn1c(=O)n(C)c2cc(/C=N/N=C3/NC(=O)C(CC(=O)O)S3)ccc21 (stereo unspecified) | -2 | -1 | -3 | -1 | 19* | -6
C[C@@H]1CN([C@@H](C)CO)C(=O)c2cc(NS(=O)(=O)c3ccc(F)cc3)ccc2O[C@@H](C)CCCCO[C@@H]1CN(C)Cc1ccncc1 | -6 | 11 | x | x | 4 | 2
O=C(Nc1ccc2nc3n(c(=O)c2c1)CCCC3)c1ccccc1F | 39* | -2 | -5 | 0 | 2 | -3
C[C@@H]1CCCCO[C@H](CN(C)C(=O)Nc2ccc(C(F)(F)F)cc2)[C@@H](C)CN([C@@H](C)CO)C(=O)c2cc(NS(=O)(=O)c3ccc(F)cc3)ccc2O1 | -3 | 20 | x | x | 18* | -2
